{"source": "ChEMBL document CHEMBL4007489", "about": "“First Bispecific Inhibitors of the Epidermal Growth Factor Receptor Kinase and the NF-κB Activity As Novel Anticancer Agents” (J Med Chem, 2017)", "key": {"[1]": {"target": "T1, Epidermal growth factor receptor (Homo sapiens, UniProt P00533)", "T1 sequence (P00533 whole entry)": "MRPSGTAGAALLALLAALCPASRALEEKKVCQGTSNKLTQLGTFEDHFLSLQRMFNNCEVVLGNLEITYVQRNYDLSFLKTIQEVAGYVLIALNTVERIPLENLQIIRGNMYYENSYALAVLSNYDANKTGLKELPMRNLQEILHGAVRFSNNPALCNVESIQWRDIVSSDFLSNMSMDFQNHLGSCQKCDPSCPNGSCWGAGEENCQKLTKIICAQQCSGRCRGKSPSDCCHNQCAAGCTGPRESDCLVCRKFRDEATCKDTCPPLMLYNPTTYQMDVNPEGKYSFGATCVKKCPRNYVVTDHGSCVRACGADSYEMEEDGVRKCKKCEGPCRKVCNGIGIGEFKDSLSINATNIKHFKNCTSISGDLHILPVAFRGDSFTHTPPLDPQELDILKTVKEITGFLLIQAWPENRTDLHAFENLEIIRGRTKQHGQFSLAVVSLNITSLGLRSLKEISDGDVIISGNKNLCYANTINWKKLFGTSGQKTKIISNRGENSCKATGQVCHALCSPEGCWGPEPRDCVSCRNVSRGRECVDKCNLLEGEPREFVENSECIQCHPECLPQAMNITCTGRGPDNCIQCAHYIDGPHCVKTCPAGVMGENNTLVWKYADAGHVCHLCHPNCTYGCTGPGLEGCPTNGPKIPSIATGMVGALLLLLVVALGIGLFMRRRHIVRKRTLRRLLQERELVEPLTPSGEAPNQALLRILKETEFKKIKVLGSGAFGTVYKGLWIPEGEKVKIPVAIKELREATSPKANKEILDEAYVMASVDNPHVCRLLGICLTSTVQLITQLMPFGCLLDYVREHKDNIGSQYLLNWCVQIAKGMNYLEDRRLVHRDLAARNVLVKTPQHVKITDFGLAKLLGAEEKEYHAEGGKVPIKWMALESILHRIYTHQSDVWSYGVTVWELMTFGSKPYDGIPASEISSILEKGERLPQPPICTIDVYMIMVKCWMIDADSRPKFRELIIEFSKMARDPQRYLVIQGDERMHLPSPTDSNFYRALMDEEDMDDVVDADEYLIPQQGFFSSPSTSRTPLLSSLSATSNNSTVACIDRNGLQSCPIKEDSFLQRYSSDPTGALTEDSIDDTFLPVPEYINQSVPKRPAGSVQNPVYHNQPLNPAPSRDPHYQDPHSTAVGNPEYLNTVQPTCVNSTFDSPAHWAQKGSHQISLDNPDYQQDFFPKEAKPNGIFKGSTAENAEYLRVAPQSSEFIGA", "assay": "biochemical", "assay_type": "cell-based"}, "cells": {"assay": "cells", "assay_type": "cell-based", "details": "Homo sapiens, U-937"}, "MDA-MB-231 [2]": {"system": "MDA-MB-231", "assay": "cells", "assay_type": "functional", "details": "Homo sapiens, MDA-MB-231, 48 h"}, "[3]": {"target": "Serine/threonine-protein kinase pim-1 (Homo sapiens, UniProt P11309)", "sequence (P11309 whole entry, looked up)": "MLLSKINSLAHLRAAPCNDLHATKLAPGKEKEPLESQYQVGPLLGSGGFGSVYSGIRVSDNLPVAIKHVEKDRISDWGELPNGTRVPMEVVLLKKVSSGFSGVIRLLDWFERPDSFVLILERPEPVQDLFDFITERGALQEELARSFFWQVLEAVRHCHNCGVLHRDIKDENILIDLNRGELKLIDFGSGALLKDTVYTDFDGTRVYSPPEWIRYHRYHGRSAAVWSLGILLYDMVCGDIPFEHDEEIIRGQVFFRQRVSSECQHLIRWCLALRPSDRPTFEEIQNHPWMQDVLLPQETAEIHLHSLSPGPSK", "assay": "Inhibition of human recombinant full length His-tagged PIM-1 expressed in baculovirus expression system"}, "Homo sapiens": {"species": "Homo sapiens", "assay": "Inhibition of TNFalpha-stimulated NF-kappaB (unknown origin) expressed in human U937 cells at 5 uM incubated for 3 hrs followed by TNFalpha stimulation measured after 2.5 hrs by luciferase reporter gene assay", "assay_type": "cell-based"}, "[4]": {"assay": "Half life in Sprague-Dawley rat liver microsomes assessed as parent compound remaining at 0.5 uM in presence of NADPH by LC-MS/MS analysis", "assay_type": "ADME, microsome"}, "[5]": {"assay": "Blood clearance in Sprague-Dawley rat by LC-MS/MS analysis", "assay_type": "ADME"}, "[6]": {"assay": "Cmax in NMRI nu/nu mouse at 10 mg/kg, sc administered as single dose by LC-MS analysis", "assay_type": "ADME, organism-based", "set-up": "dose 10 mg/kg, route subcutaneous", "details": "in vivo", "how_it_was_run": "(§1)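 Female NMRI nu/nu mice (28−32 g), nine animals per compound. Single sc injection of 10 mg/kg, formulated at 1 mg/mL in PBS/propylene glycol (80:20, v/v) by ultrasonication. Blood sampled at 10 min, 30 min, 1, 3, 8 and 24 h, two samples per animal, into heparinized tubes. Plasma proteins precipitated with acetonitrile containing griseofulvin internal standard. Quantified by LC-MS against calibration standards prepared in drug-free plasma.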"}, "[7]": {"assay": "Tmax in NMRI nu/nu mouse at 10 mg/kg, sc administered as single dose by LC-MS analysis", "assay_type": "ADME, organism-based", "details": "in vivo", "how_it_was_run": "as §1"}, "[8]": {"assay": "Drug uptake in NMRI nu/nu mouse at 10 mg/kg, sc administered as single dose after 24 hrs by LC-MS analysis", "assay_type": "ADME, organism-based", "details": "in vivo, read-out: Drug uptake", "how_it_was_run": "as §1"}, "[9]": {"assay": "Half life in NMRI nu/nu mouse at 10 mg/kg, sc administered as single dose by LC-MS analysis", "assay_type": "ADME, organism-based", "details": "in vivo", "how_it_was_run": "as §1"}, "[10]": {"assay": "AUC (0 to 24 hrs) in NMRI nu/nu mouse at 10 mg/kg, sc administered as single dose by LC-MS analysis", "assay_type": "ADME, organism-based", "set-up": "dose 10 mg/kg, time < 24 hr, route subcutaneous", "details": "in vivo", "how_it_was_run": "as §1"}, "[11]": {"assay": "AUC (0 to infinity) in NMRI nu/nu mouse at 10 mg/kg, sc administered as single dose by LC-MS analysis", "assay_type": "ADME, organism-based", "set-up": "dose 10 mg/kg, route subcutaneous, time infinity", "details": "in vivo", "how_it_was_run": "as §1"}, "[12]": {"assay": "Apparent oral clearance in NMRI nu/nu mouse at 10 mg/kg, sc administered as single dose by LC-MS analysis", "assay_type": "ADME, organism-based", "details": "in vivo", "how_it_was_run": "as §1"}, "MDA-MB-231 [13]": {"system": "MDA-MB-231", "assay": "Antitumor activity against human MDA-MB-231 cells xenografted in NMRI nu/nu mouse at 10 mg/kg, sc administered 5 days post tumor cell inoculation treated for 14 days followed by treatment pause for 6 days measured after 21 days", "assay_type": "functional, organism-based", "how_it_was_run": "(§2)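 MDA-MB-231 cells, 2 × 10^6 per site in Matrigel, injected into both flanks of female NMRI nu/nu mice about 8 weeks old; 6 mice per group. From day 5 after inoculation (day 1), sc dosing in PBS/propylene glycol 80:20. Dosing every weekday for 14 days, then a 6-day pause, then every second day from day 21 to sacrifice on day 28. Tumor diameters measured weekly by calipers; unpaired two-tailed t test against vehicle.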"}, "Mus musculus [14]": {"system": "Mus musculus", "assay": "(§3) Toxicity in human MDA-MB-231 cells xenografted NMRI nu/nu mouse assessed as anomalous behaviour at 10 mg/kg, sc administered 5 days post tumor cell inoculation treated for 14 days followed by treatment pause for 6 days followed by treatment continuation on every second day until day 28 measured on day 7, 14 and day 28", "assay_type": "organism-based", "details": "in vivo", "how_it_was_run": "(§4)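 Mice bearing MDA-MB-231 xenografts were monitored for behaviour and body weight over the 28-day sc dosing schedule. Organ morphology was inspected after sacrifice.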"}, "Mus musculus [15]": {"system": "Mus musculus", "assay": "as §3, with “effect on organ morphology” for “anomalous behaviour”", "assay_type": "organism-based", "details": "in vivo", "how_it_was_run": "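Female NMRI nu/nu mice (~8 weeks old) received 2 × 10^6 MDA-MB-231 cells in Matrigel into each flank. Dosing began 5 days later (day 1), with 6 mice per group. Compound or vehicle was given sc in PBS/propylene glycol (80:20, v/v) at 1 mg/mL. Behaviour and body weight were followed. Organs were inspected morphologically after sacrifice on day 28.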"}, "Mus musculus [16]": {"system": "Mus musculus", "assay": "as §3, with “effect on body weight” for “anomalous behaviour”", "assay_type": "organism-based", "details": "in vivo", "how_it_was_run": "as §4"}, "Mus musculus [17]": {"system": "Mus musculus", "assay": "Toxicity in NMRI nu/nu mouse assessed as anomalous behaviour at 10 mg/kg, sc administered as single dose", "assay_type": "organism-based", "details": "in vivo"}, "Mus musculus [18]": {"system": "Mus musculus", "assay": "Toxicity in NMRI nu/nu mouse assessed as effect on organ morphology at 10 mg/kg, sc administered as single dose", "assay_type": "organism-based", "details": "in vivo"}, "[19]": {"assay": "Solubility in water", "assay_type": "physicochemical", "details": "buffer"}, "MDA-MB-231 [20]": {"system": "MDA-MB-231", "assay": "as §3, with “Antitumor activity against” for “Toxicity in”, “xenografted in” for “xenografted”, “mouse” for “mouse assessed as anomalous behaviour”", "assay_type": "functional, organism-based", "how_it_was_run": "as §2"}, "[21]": {"target": "Receptor tyrosine-protein kinase erbB-4 (Homo sapiens) (UniProt Q15303)", "sequence (Q15303 whole entry)": "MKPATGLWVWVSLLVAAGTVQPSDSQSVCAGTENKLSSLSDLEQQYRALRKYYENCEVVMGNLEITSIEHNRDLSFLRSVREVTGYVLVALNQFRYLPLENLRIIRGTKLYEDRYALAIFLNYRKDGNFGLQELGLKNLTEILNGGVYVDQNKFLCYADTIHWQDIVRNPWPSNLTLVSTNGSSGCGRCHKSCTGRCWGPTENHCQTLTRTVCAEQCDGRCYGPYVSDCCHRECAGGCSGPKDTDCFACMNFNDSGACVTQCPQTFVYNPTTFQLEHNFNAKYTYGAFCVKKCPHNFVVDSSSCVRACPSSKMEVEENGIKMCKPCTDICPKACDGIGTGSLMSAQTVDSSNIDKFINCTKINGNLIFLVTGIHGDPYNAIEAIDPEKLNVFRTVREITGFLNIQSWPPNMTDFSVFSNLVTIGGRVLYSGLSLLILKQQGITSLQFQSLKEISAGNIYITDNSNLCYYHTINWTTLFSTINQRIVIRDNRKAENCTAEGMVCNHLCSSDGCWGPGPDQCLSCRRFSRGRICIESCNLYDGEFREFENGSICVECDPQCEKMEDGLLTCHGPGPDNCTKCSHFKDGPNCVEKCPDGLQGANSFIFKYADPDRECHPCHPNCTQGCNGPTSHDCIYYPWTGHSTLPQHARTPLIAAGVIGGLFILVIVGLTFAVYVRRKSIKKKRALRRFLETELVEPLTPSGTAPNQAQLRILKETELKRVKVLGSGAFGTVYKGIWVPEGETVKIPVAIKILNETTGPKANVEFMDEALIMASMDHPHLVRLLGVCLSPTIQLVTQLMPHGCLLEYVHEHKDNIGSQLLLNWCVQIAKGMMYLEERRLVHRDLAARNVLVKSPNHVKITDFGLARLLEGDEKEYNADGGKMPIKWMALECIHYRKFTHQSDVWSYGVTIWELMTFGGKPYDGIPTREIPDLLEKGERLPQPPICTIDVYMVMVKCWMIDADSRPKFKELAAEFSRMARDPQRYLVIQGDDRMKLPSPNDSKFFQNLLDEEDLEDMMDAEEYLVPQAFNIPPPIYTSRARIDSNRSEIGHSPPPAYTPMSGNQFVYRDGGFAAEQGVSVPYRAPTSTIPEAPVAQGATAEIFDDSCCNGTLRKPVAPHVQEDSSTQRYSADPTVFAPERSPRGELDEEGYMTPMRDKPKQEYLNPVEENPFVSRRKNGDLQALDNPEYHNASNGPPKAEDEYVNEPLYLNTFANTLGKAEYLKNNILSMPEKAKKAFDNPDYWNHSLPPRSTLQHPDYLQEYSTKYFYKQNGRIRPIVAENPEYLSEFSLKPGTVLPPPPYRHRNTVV", "assay": "Inhibition of N-terminal GST-tagged human recombinant ERBB4 expressed in baculovirus expression system"}, "[22]": {"target": "T1, Epidermal growth factor receptor", "details": "at 150 nM"}, "MDA-MB-231 [23]": {"system": "MDA-MB-231", "assay": "Growth inhibition of human MDA-MB-231 cells at 20 uM after 48 hrs by MTT assay", "assay_type": "functional, cell-based", "how_it_was_run": "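MDA-MB-231 cells seeded at 45000 per well and left to adhere overnight; compounds added after 24 h. Incubated a further 48 h at 37 °C. MTT added for 1 h, then cells lysed with 10% SDS in 0.01 N HCl for at least 2 h at 37 °C. Absorbance read at 570 nm.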"}}, "note": "Active and inactive are the calls of the source. No cut-off for these calls is given here."}
{"compound": "Fc1cc(F)cc(NC(=S)Nc2ccc3ncnc(Nc4cccc(Cl)c4)c3c2)c1", "values": [{"measurement": "IC50", "setting": "[1]", "value": 60.1, "unit": "nM"}, {"measurement": "IC50", "setting": "cells", "value": 300, "unit": "nM"}, {"measurement": "GI50", "setting": "MDA-MB-231 [2]", "value": 1100, "unit": "nM"}, {"measurement": "inhibition", "setting": "[3]", "value": "inactive"}, {"measurement": "inhibition", "setting": "Homo sapiens", "value": 73.5, "unit": "%"}, {"measurement": "half-life at 0.5 µM", "setting": "[4]", "value": 2.32, "unit": "h"}, {"measurement": "clearance", "setting": "[5]", "value": 19, "unit": "mL/min/kg"}, {"measurement": "Cmax", "setting": "[6]", "value": 327, "unit": "ng/mL"}, {"measurement": "Tmax", "setting": "[7]", "value": 8, "unit": "h"}, {"measurement": "concentration at 24 h", "setting": "[8]", "value": 79, "unit": "ng/mL"}, {"measurement": "half-life", "setting": "[9]", "value": 7.8, "unit": "h"}, {"measurement": "AUC(0-t) at 24 h", "setting": "[10]", "value": 5440, "unit": "ng·h/mL"}, {"measurement": "AUC(0-inf)", "setting": "[11]", "value": 6330, "unit": "ng·h/mL"}, {"measurement": "CL/F", "setting": "[12]", "value": 26.3, "unit": "mL/min/kg"}, {"measurement": "TGI", "setting": "MDA-MB-231 [13]", "value": "Active"}, {"measurement": "Activity", "setting": "Mus musculus [14]", "value": "Non-Toxic"}, {"measurement": "Activity", "setting": "Mus musculus [15]", "value": "Non-Toxic"}, {"measurement": "Activity", "setting": "Mus musculus [16]", "value": "Non-Toxic"}, {"measurement": "Activity", "setting": "Mus musculus [17]", "value": "Non-Toxic"}, {"measurement": "Activity", "setting": "Mus musculus [18]", "value": "Non-Toxic"}, {"measurement": "solubility", "setting": "[19]", "value": "Soluble"}, {"measurement": "TGI", "setting": "MDA-MB-231 [20]", "value": "Active"}, {"measurement": "inhibition", "setting": "[21]", "value": "inactive"}, {"measurement": "inhibition", "setting": "[22]", "value": 87.6, "unit": "%"}]}
{"compound": "FC(F)(F)c1csc(NC(=S)Nc2ccc3ncnc(Nc4cccc(Cl)c4)c3c2)n1", "values": [{"measurement": "IC50", "setting": "[1]", "value": 137, "unit": "nM"}, {"measurement": "IC50", "setting": "cells", "value": 600, "unit": "nM"}, {"measurement": "GI50", "setting": "MDA-MB-231 [2]", "value": 900, "unit": "nM"}, {"measurement": "inhibition", "setting": "Homo sapiens", "value": 92, "unit": "%"}, {"measurement": "half-life at 0.5 µM", "setting": "[4]", "value": 0.367, "unit": "h"}, {"measurement": "clearance", "setting": "[5]", "value": 51, "unit": "mL/min/kg"}, {"measurement": "Cmax", "setting": "[6]", "value": 101, "unit": "ng/mL"}, {"measurement": "Tmax", "setting": "[7]", "value": 1, "unit": "h"}, {"measurement": "concentration at 24 h", "setting": "[8]", "value": 3.5, "unit": "ng/mL"}, {"measurement": "half-life", "setting": "[9]", "value": 4.3, "unit": "h"}, {"measurement": "AUC(0-t) at 24 h", "setting": "[10]", "value": 1040, "unit": "ng·h/mL"}, {"measurement": "AUC(0-inf)", "setting": "[11]", "value": 1060, "unit": "ng·h/mL"}, {"measurement": "CL/F", "setting": "[12]", "value": 157, "unit": "mL/min/kg"}, {"measurement": "Activity", "setting": "Mus musculus [14]", "value": "Non-Toxic"}, {"measurement": "Activity", "setting": "Mus musculus [15]", "value": "Non-Toxic"}, {"measurement": "Activity", "setting": "Mus musculus [16]", "value": "Non-Toxic"}, {"measurement": "Activity", "setting": "Mus musculus [17]", "value": "Non-Toxic"}, {"measurement": "Activity", "setting": "Mus musculus [18]", "value": "Non-Toxic"}, {"measurement": "solubility", "setting": "[19]", "value": "Soluble"}, {"measurement": "inhibition", "setting": "[22]", "value": 56.4, "unit": "%"}]}
{"compound": "S=C(Nc1ccc2ncnc(Nc3cccc(Cl)c3)c2c1)Nc1ncc(Cl)s1", "values": [{"measurement": "IC50", "setting": "[1]", "value": 120, "unit": "nM"}, {"measurement": "IC50", "setting": "cells", "value": 700, "unit": "nM"}, {"measurement": "inhibition", "setting": "Homo sapiens", "value": 88.2, "unit": "%"}, {"measurement": "growth inhibition (GI)", "setting": "MDA-MB-231 [23]", "value": "inactive"}, {"measurement": "inhibition", "setting": "[22]", "value": 60, "unit": "%"}]}
